# PDI inh: inhibitors of human PDI, primary screen, biochemical, turbidity, single point, plate reader. Protein disulfide-isomerase (Homo sapiens), P07237. PDI insulin aggregation turbidity, A650, 90 min. inhibition, % at 10 µM. 350,000 tested, 0.052% active;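 active means mean inhibition across replicates of 30% or more, whatever share of single replicates reach that level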
# ERp5 block: inhibitors of ERp5-driven insulin aggregation, primary screen, biochemical, turbidity, absorbance 650 nm, single point | AID 651711, 2012 | 90 min | Protein disulfide-isomerase A6 (Homo sapiens), Q15084 | inhibition, % at 9.99 µM | 350,000 tested, 0.05% active;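 active means mean replicate inhibition above about 25%, with every replicate also reaching it, limit read from the data, passing the limit was not always enough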
# MLL AF4-AF9 inh: inhibitors of AF4 peptide binding to AF9, primary screen, biochemical, AlphaScreen, biotin-AF4 peptide, FLAG-AF9, single point | Protein AF-9 (Homo sapiens), P42568 | inhibition, % at 10 µM | 350,000 tested, 0.47% active;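 active means every replicate reaching a set inhibition limit, whatever the replicate mean, cut at about 25% in these data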;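 further: 0% = plate neutral control median and 100% = total signal loss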
# Target sequence (P42568 whole entry, looked up): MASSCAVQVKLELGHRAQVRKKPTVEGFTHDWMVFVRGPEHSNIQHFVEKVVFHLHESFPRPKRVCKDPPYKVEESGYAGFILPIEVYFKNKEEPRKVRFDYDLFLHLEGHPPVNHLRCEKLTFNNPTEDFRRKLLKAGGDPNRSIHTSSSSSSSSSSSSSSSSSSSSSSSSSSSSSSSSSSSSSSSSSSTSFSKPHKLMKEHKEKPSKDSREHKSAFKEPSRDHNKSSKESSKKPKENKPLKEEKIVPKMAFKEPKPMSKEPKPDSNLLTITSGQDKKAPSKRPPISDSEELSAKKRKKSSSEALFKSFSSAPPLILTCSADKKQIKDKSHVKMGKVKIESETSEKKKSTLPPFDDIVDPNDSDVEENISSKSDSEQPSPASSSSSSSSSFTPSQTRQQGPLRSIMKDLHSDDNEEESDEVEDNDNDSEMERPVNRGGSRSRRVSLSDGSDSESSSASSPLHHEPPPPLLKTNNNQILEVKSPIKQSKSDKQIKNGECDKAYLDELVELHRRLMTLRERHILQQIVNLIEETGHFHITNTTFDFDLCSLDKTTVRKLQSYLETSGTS
# FGF22 binding: binders of human FGF22 protein, primary screen, FGF22 synaptogenesis inhibitor project, biophysical, thermal shift, single point; Fibroblast growth factor 22 (Homo sapiens), Q9HCT0; recombinant FGF22 thermal shift, SYPRO orange fluorescence; percent of sucrose octasulfate shift, DMSO zero; activity (Tm shift, normalised), % at 9.99 µM; 340,000 tested, 1.5% active;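 active means mean Tm shift, scaled 0 neutral to 100 positive control, at about 1.3% or above, every replicate too, limit read from the data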
# FN deposition inh: inhibitors of fibronectin matrix deposition, primary screen, AH1F cells, Alexa488-fibronectin fluorescence, plate reader; 350,000 tested, 0.086% active; inhibition, % at 12.6 µM; AH1F fibroblasts, overnight;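 active means mean inhibition across replicates of 30% or more, regardless of how many single replicates reach that level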;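 further: positive control wells lacked labelled fibronectin entirely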
#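 Measured by – fluorescence 485/525 nm · System – AH1F fibroblast monolayer, labelled fibronectin deposition · Amount – 10000 cells per well · Buffer or medium – serum-reduced DMEM (2% serum) · Doses – single dose, pinned · Also added – fluorescent fibronectin at 24 nM final · Schedule – 1 h cell attachment, overnight exposure to compound and label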
# ARNT-TACC3 inh: disruptors of ARNT/TACC3 protein interaction, primary screen, biochemical, AlphaScreen, single concentration | Transforming acidic coiled-coil-containing protein 3 (Homo sapiens), Q9Y6A5 | AlphaScreen His-ARNT PAS-B/GST-TACC3 binding, luminescence; TACC3 fragment carries E629A point mutation | inhibition, % at 9.99 µM | 390,000 tested, 0.66% active | AID 623870, 2012;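 active means mean inhibition of replicates at least 50% and at least half of replicates each reaching 50%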;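 further: 0% = complete ARNT plus TACC3 wells and 100% = ARNT alone without TACC3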
# * marks the source's active call; other numbers are inactive results; x = no result shown. Rows were chosen to be rich in hits. Some 2.1% of all compounds tested hit in one or more screens of this group.
SMILES,PDI inh,ERp5 block,MLL AF4-AF9 inh,FGF22 binding,FN deposition inh,ARNT-TACC3 inh
Cc1nn(Cc2ccc(F)cc2)c2sc(C(=O)Nc3nccs3)cc12,-0.5,0.8,-1.1,44.2*,21.8,6.1
CO[C@H]1CN(C)C(=O)c2cc(NC(C)=O)ccc2OC[C@@H](C)N(C(=O)Cc2ccccn2)C[C@@H]1C,x,-1.8,28.6*,0.7,-3.8,-1.8
CCCN1[C@@H]2Cn3c(ccc(-c4ccc(F)cc4)c3=O)[C@H]1[C@@H](C(=O)NCC)[C@@H]2CO,x,-1.1,-1.1,x,x,x
Cc1cc[n+](CC(=O)c2ccc3c(c2)OCCO3)cc1,-2.9,3.4,-2.7,43.7*,-1.5,-1.5
CC(C)CNC(=O)CSc1nnc2ccccn12,0.7,-7.0,-0.6,43.1*,-3.7,-6.1
C[C@H](CO)N1C[C@H](C)[C@H](CN(C)CC2CC2)Oc2ccc(NC(=O)CCC(F)(F)F)cc2C1=O,x,0.0,-4.7,0.0,x,-13.5
Cc1cccc(NC(=S)NC(=O)c2oc3ccccc3c2C)n1,-3.1,-3.9,-0.9,43.2*,2.2,-15.4
Cc1ccc2nc(SCC(=O)N(CC(C)C)c3c(N)n(Cc4ccccc4)c(=O)[nH]c3=O)[nH]c2c1,4.2,6.8,27.3*,0.2,-6.1,2.8
Cn1c(CN2CCN(C(=O)c3ccccc3Cl)CC2)nc2cc([N+](=O)[O-])ccc21,-17.4,3.6,-1.7,43.9*,-10.2,-4.8
C[C@H]1CCCCO[C@@H](CN(C)C(=O)Cc2ccccc2)[C@@H](C)CN([C@@H](C)CO)C(=O)c2cc(NS(=O)(=O)c3cn(C)cn3)ccc2O1,x,0.5,-0.7,-0.3,x,3.9
Cc1noc(C)c1S(=O)(=O)Nc1ccc2c(c1)C(=O)N([C@@H](C)CO)C[C@H](C)[C@H](CN(C)C(=O)c1ccccc1)OCCCC[C@H](C)O2,x,3.4,-8.4,x,1.5,-24.2
CN1C(=O)c2cc(NC(=O)c3cccc(F)c3)ccc2OC[C@@H]2O[C@@H](CC(=O)Nc3ccccc3)CC[C@@H]21,x,9.4,1.9,0.1,-1.5,-3.6
COc1ccc(CN2CCN(CCc3ccccc3)C(CCO)C2)cc1Cn1cncn1 (centres undefined),-16.5,3.2,1.8,43.9*,-3.2,x
C[C@@H]1CN([C@@H](C)CO)C(=O)c2cc(NC(=O)CCCN(C)C)ccc2O[C@@H](C)CCCCO[C@H]1CN(C)C(=O)CCC(F)(F)F,x,x,x,-0.5,0.7,-15.7
O=C1NC(Cc2c[nH]c3ccccc23)C(=O)N1Cc1cccc2ccccc12 (centres undefined),4.2,-0.1,2.9,43.4*,8.2,-1.3
O=C(NC1CCCc2ccccc21)c1ccc([N+](=O)[O-])cc1 (centres undefined),13.1,3.2,-0.6,43.5*,1.6,-4.3
COCCN(C(=O)c1csnn1)C(C(=O)NC1CCCCC1)c1ccccc1F (centres undefined),0.4,-1.9,-0.1,-0.3,-10.5,x
CC(=O)C1=C(O)C(=O)N(c2ccc(S(=O)(=O)Nc3nccs3)cc2)C1c1ccc([N+](=O)[O-])cc1 (centres undefined),-2.7,3.2,-0.6,0.4,-4.0,-0.5
O=S(=O)(/C=C/C=C/S(=O)(=O)c1ccccc1)c1ccccc1,-0.1,2.1,-6.4,0.5,33.6*,x
COc1ccc(N2CCN(CC(O)COC(c3ccc(F)cc3)c3ccc(F)cc3)CC2)cc1 (centres undefined),2.8,1.5,27.1*,0.0,-1.0,31.4
CCN(CC)CCCN(C(=O)c1ccco1)c1nc(-c2ccc(Cl)cc2)cs1,23.1,1.4,25.6*,-0.1,-2.6,17.7
O=C(O)CCN=Cc1c(O)c2ccccc2oc1=O,-0.8,-0.4,-1.3,43.0*,-7.4,-33.2
CCOc1ccccc1OCC(=O)NNC(=O)Cn1cnc2c1c(=O)n(C)c(=O)n2C,-2.2,3.5,-9.3,44.1*,5.1,12.7
C[C@H](CO)N1C[C@H](C)[C@H](CN(C)Cc2ccccc2)OCc2cnnn2CCCC1=O,x,2.5,-0.9,-0.3,-6.1,-3.9
COc1ccc2c3c(n(C)c2c1)[C@H](CO)N(C(=O)C1CCCC1)CC31CN(C)C1,x,-2.1,5.3,-0.1,x,x
SMILES,PDI inh,ERp5 block,MLL AF4-AF9 inh,FGF22 binding,FN deposition inh,ARNT-TACC3 inh
CC(C)=CCN1CCN(Cc2ccc3nsnc3c2)CC1CCO (centres undefined),2.1,4.7,-0.6,42.9*,x,-9.8
Cc1cc([N+](=O)[O-])cc(/C=N\NC(=O)C2COc3ccccc3O2)c1O (centres undefined),2.0,5.5,11.0,0.0,7.1,43.2*
O=C(Nc1ccc2c(c1)nc1n2CCSC1)c1ccco1,3.3,x,x,x,-9.3,5.8
O=C(O)c1cccc(S(=O)(=O)Nc2ccccc2Cc2ccccc2)c1,18.0,9.5,43.8*,-0.1,2.2,-0.7
O=C1CCCc2c1ccc1ccccc21,5.9,-1.4,-3.6,-0.1,-1.4,-9.0
CN(C)CC[C@@H](c1ccc(Cl)cc1)c1ccccn1,0.7,-4.7,0.9,0.1,-4.7,-6.4
COc1cc(C(=O)Nc2ccncc2)cc(OC)c1OC,-4.2,-3.1,4.0,-0.1,x,1.8
O=C(NCCc1ccc(O)c(Br)c1)c1ccc(Br)o1,x,0.1,0.9,1.7*,-7.4,x
O=C(O)c1ccccc1C(=O)N1N=C2/C(=C/c3cccc([N+](=O)[O-])c3)CCCC2C1c1cccc([N+](=O)[O-])c1 (centres undefined),5.2,2.6,0.8,2.3*,2.6,-0.6
CN1CCc2cc3c(c4c2[C@H]1[C@H](O)c1ccccc1-4)OCO3,2.1,-3.1,-3.4,-0.2,1.6,34.4
CCN(CC)CCCN(C(=O)c1cccs1)c1nc(-c2ccc(OC)cc2)cs1,9.4,x,x,x,x,4.7
O=C1N[C@@H](c2ccccc2)COCc2cn(nn2)CC[C@H]1Cc1cccc(Cl)c1,x,x,x,x,5.5,x
CN(C)Cc1c(O)ccc2c(-c3ccccc3)cc(=O)oc12,1.1,-3.5,-0.3,43.0*,x,-3.4
C[C@@H]1CCCCO[C@@H](CN(C)C(=O)CCC(F)(F)F)[C@@H](C)CN([C@H](C)CO)C(=O)c2cc(NC(=O)CCCN(C)C)ccc2O1,x,x,x,-0.2,0.0,9.6
Cc1noc(C)c1NC(=O)N(C)C[C@@H]1Oc2c(NC(=O)c3ccc(-c4nccs4)cc3)cccc2C(=O)N([C@H](C)CO)C[C@H]1C,x,-6.3,-3.0,0.4,2.8,30.7*
Cn1cc(CN2CCC(C(=O)N3CCCC3)CC2)c(-c2ccccc2F)n1,0.7,-0.1,-0.3,43.0*,8.3,-3.5
COc1ccc2c3c([nH]c2c1)[C@@H](CO)N(C(C)=O)CC31CCN(C(=O)CN2CCOCC2)CC1,x,-5.4,-0.5,0.0,x,x

# Screening results (PubChem BioAssay)
